Measurements published in ChEMBL document CHEMBL1126822, “7 alpha-Methyl- and 11 beta-ethoxy-substitution of [125I]-16 alpha-iodoestradiol: effect on estrogen receptor-mediated target tissue uptake” (J Med Chem, 1993).

How the values were obtained:
Settings in all cases: in vivo
Rattus norvegicus [1] = assay: Tissue uptake (brain) of [125I]- after administration of [125I]-labeled compound to immature female rats (n=4) in the absence of 60 microg coinjected estradiol after 2 hours; assay type: ADME, organism-based
Procedure, shortened: (§1)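 Immature female Fischer rats, 24 days old, 55-60 g, unanesthetized in retention cages, given HPLC-purified 125I-labeled steroid (3 μCi, 111 kBq) via lateral tail vein in 200 μL of 9% ethanol-saline with 1% Tween-80. The blocking group was coinjected with 60 μg unlabeled estradiol and sampled at 1 h. Animals were killed under ether at 0.5-24 h. Tissues were KCl-washed, blotted, weighed and gamma-counted. Results are % ID/g, with variation as small-sample-corrected %CV.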

Rattus norvegicus [2] = assay: Tissue uptake (blood) of [125I]- after administration of [125I]-labeled compound to immature female rats (n=4) in the absence of 60 microg coinjected estradiol after 5 hours; assay type: ADME, organism-based; procedure, shortened: as §1
Rattus norvegicus [3] = assay: Tissue uptake (kidneys) of [125I]- after administration of [125I]-labeled compound to immature female rats (n=4) in the absence of 60 microg coinjected estradiol and 5 hours; assay type: ADME, organism-based, Kidney; procedure, shortened: as §1
Rattus norvegicus [4] = assay: Tissue uptake (blood) of [125I]- after administration of [125I]-labeled compound to immature female rats (n=3) in the absence of 60 microg coinjected estradiol after 24 hours; assay type: ADME, organism-based; procedure, shortened: as §1
Rattus norvegicus [5] = assay: Tissue uptake (brain) of [125I]- after administration of [125I]-labeled compound to immature female rats (n=5) in the absence of 60 microg coinjected estradiol after 1 hour; assay type: ADME, organism-based; procedure, shortened: as §1
Rattus norvegicus [6] = assay: Tissue uptake (brain) of [125I]- after administration of [125I]-labeled compound to immature female rats (n=3) in the presence of 60 microg coinjected estradiol after 1 hour; assay type: ADME, organism-based; procedure, shortened: as §1
Rattus norvegicus [7] = assay: Tissue uptake (plasma) of [125I]- after administration of [125I]-labeled compound to immature female rats (n=3) in the absence of 60 microg coinjected estradiol after 0.5 hours; assay type: ADME, organism-based; procedure, shortened: as §1
Rattus norvegicus [8] = assay: Tissue uptake (plasma) of [125I]- after administration of [125I]-labeled compound to immature female rats (n=4) in the absence of 60 microg coinjected estradiol after 5 hours; assay type: ADME, organism-based
Procedure, shortened: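 Immature female Fischer rats, 24 days old, 55-60 g, unanesthetized in retention cages, got HPLC-purified n.c.a. 125I-labeled steroid (3 μCi, 111 kBq) by lateral tail vein. Dose was given in 200 μL saline with 9% ethanol and 1% Tween-80. Deep ether anesthesia, axillary artery cut; tissues KCl-washed, blotted, weighed, gamma-counted as % ID/g; variation as small-sample-corrected %CV.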

Rattus norvegicus [9] = assay: Tissue uptake (plasma) of [125I]- after administration of [125I]-labeled compound to immature female rats (n=4) in the absence of 60 microg coinjected estradiol after 2 hours; assay type: ADME, organism-based; procedure, shortened: as §1
Rattus norvegicus [10] = assay: Tissue uptake (blood) of [125I]- after administration of [125I]-labeled compound to immature female rats (n=4) in the absence of 60 microg coinjected estradiol. (5 hours after injection) (% coefficient of variation); assay type: ADME, organism-based; procedure, shortened: as §1
Rattus norvegicus [11] = assay: Tissue uptake (plasma) of [125I]- after administration of [125I]-labeled compound to immature female rats (n=3) in the presence of 60 microg coinjected estradiol after 1 hour; assay type: ADME, organism-based; procedure, shortened: as §1
Rattus norvegicus [12] = assay: Tissue uptake (blood) of [125I]- after administration of [125I]-labeled compound to immature female rats (n=3) in the absence of 60 microg coinjected estradiol. (24 hours after injection) (% coefficient of variation); assay type: ADME, organism-based; procedure, shortened: as §1

Structure (SMILES)	ID/g (Rattus norvegicus [1]) [%]	ID/g (Rattus norvegicus [2]) [%]	ID/g (Rattus norvegicus [3]) [%]	ID/g (Rattus norvegicus [4]) [%]	ID/g (Rattus norvegicus [5]) [%]	ID/g (Rattus norvegicus [6]) [%]	ID/g (Rattus norvegicus [7]) [%]	ID/g (Rattus norvegicus [8]) [%]	ID/g (Rattus norvegicus [9]) [%]	ID/g (Rattus norvegicus [10]) [%]	ID/g (Rattus norvegicus [11]) [%]	ID/g (Rattus norvegicus [12]) [%]
CCO[C@H]1C[C@]2(C)[C@@H](O)[C@H](I)C[C@H]2[C@@H]2CCc3cc(O)ccc3[C@H]21	0.25	0.7	0.91	0.17	0.39	0.42	–	–	–	–	–	–
C[C@@H]1Cc2cc(O)ccc2[C@H]2CC[C@]3(C)[C@@H](O)[C@H](I)C[C@H]3[C@H]12	–	–	–	–	–	–	0.68	0.41	0.49	0.28	0.51	0.03
